A word on the logP: it is a log measure of how a compound divides between an organic and an aqueous phase.

The values that follow come from ChEMBL document CHEMBL1124387, “Cardiotonic agents. 9. Synthesis and biological evaluation of a series of (E)-4,5-dihydro-6-[2-[4-(1H-imidazol-1-yl)phenyl]ethenyl]-3 (2H)-pyridazinones: a novel class of compounds with positive inotropic, antithrombotic, and vasodilatory activities for the treatment of congestive heart failure” (J Med Chem, 1989).

The subject of data set [1] is Canis familiaris. The data set can be described thus: Hemodynamic activity in anesthetized dog as percent change in blood pressure from baseline (123 mmHg) at 0.1 mg/kg administered intravenously. Type of data set: functional, Canis lupus familiaris. The following applies: route intravenous. In a few lines:
(§1)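 Acutely instrumented anesthetized dogs (n = 6), 30-min control period. Compound in 0.9% saline, or dilute HCl diluted with saline, at 0.1 mL/kg iv over 1 min. At least four ascending half-log doses, 10 min apart, one compound per animal. Recorded: LV dP/dtmax, heart rate, aortic pressure and forelimb resistance. Values are maximum response from control average ± SEM.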

Data set [2] deals with Canis familiaris. The data set is described as follows: Cardiovascular activity in presence of beta-adrenoceptor blockade in dogs as percent change in forelimb vascular resistance from base line (4.71 mmHg/mL/min) at 0.01 mg/kg before nadolol administration.
The species entered for data set [3] is Canis familiaris. The data set is described as follows: Ratio of positive inotropic activity to peripheral Vasodilator activity in dogs. Type of data set: functional, Canis lupus familiaris. In a few lines:
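Inotropic ED20 is the iv bolus dose giving a 20% rise in dP/dtmax in anesthetized dogs. Vasodilator ED20 is the bolus dose into the brachial cannula of a constant-flow perfused forelimb (pentobarbital 30 mg/kg iv then 3.0 mg/kg/h, heparinized) giving a 20% fall in perfusion pressure. Each ED20 was taken from its dose-response curve; the ratio is PI/PV.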

For data set [4], the system named is Canis familiaris. The data set can be described thus: Percentage increase in left ventricular contractility in anesthetized dog. The data set is classed as functional, Canis lupus familiaris, Heart left ventricle.
For data set [5], the system named is Canis familiaris. The data set can be described thus: Hemodynamic activity in anesthetized dog as percent change in blood pressure from baseline (123 mmHg) at 0.01 mg/kg administered intravenously. Type of data set: functional, Canis lupus familiaris. The following applies: route intravenous. In a few lines:
as §1

In data set [6] the test system is Canis familiaris. The data set is described as follows: Hemodynamic activity in anesthetized dog as percent change in heart rate from baseline (152 bpm) at 0.003 mg/kg administered intravenously. The note with it: route intravenous. The data set is classed as functional, Canis lupus familiaris. In a few lines:
as §1

Data set [7] relates to Canis familiaris. The data set can be described thus: Hemodynamic activity in anesthetized dog as percent change in fore limb resistance from baseline (2.77 mmHg/mL/min) at 0.003 mg/kg administered intravenously. The data set is classed as functional, Canis lupus familiaris. The following applies: route intravenous. The procedure, abridged: as §1
Data set [8] has as its system Canis familiaris. The data set can be described thus: Cardiovascular activity in presence of beta-adrenoceptor blockade in dogs as percent change in blood pressure from base line (109/88 mmHg) at 0.01 mg/kg dose given 15 min after nadolol; -10/-13. The data set is classed as functional, Canis lupus familiaris.
The subject of data set [9] is Canis familiaris. The data set can be described thus: Hemodynamic activity in anesthetized dog as percent change in fore limb resistance from baseline (2.77 mmHg/mL/min) at 0.1 mg/kg administered intravenously. The data set is classed as functional, Canis lupus familiaris. The note with it: route intravenous. The procedure, abridged:
as §1

Data set [10] deals with Canis familiaris. The data set can be described thus: Hemodynamic activity in anesthetized dog as percent change in heart rate from baseline (152 bpm) at 0.001 mg/kg administered intravenously. The note with it: route intravenous. The data set is classed as functional, Canis lupus familiaris. In a few lines: as §1
The subject of data set [11] is Canis familiaris. The data set is described as follows: Cardiovascular activity in presence of beta-adrenoceptor blockade in dogs as percent change in heart rate from base line (121 bpm) at 0.01 mg/kg. Type of data set: functional, Canis lupus familiaris.
A short description of data set [12]: Partition coefficient (logP). Type of data set: physicochemical. The note with it: octanol/water.

Turning to `CC1CC(=O)NN=C1/C=C/c1ccc(-n2ccnc2)cc1.Cl` (configuration not stated), the Change in the data set with Canis familiaris [1] is given as -35%; in the data set with Canis familiaris [2], -19%; in the data set with Canis familiaris [5], -13%; in the data set with Canis familiaris [6] it was 5%; with Canis familiaris [7], -15%; in the data set on Canis familiaris [8] it was -10%. Moreover, the values for the Change in the data set with Canis familiaris [9], in the data set with Canis familiaris [10] and in the data set on Canis familiaris [11] were -58%, 0.2% and 6%, respectively. Further, the Ratio in the data set listed under Canis familiaris [3] is recorded as 1.29. The compound also displayed an Increase in the data set on Canis familiaris [4] of 19%. In addition, the logP in data set [12] turned out to be 1.71.
